Results collected from several papers.
Lines come from different studies, so protocols differ.

| Structure (SMILES) | test | system | conditions | solubility |
| --- | --- | --- | --- | --- |
| COCc1nn(Cc2ccc(Cn3ccccc3=O)cc2)cc1C(=O)NCc1c(F)ccc(OC)c1F | – | FaSSIF | 4 h, pH 1.6 | 9 µg/mL |
| CN(C)CCCN1c2ccccc2Sc2ccc(Cl)cc21 | – | FaSSIF | 24 h, pH 7.4, 37 °C | 810 µg/mL |
| CCn1c(-c2nc3ccc(C(=O)N4CCCC(N)C4)cc3n2C)cc2ccccc21 (centres unmarked) | – | aqueous buffer | – | 243 µM |
| OCCOc1cccc2c(NCc3ccccc3)nc(N3CCOc4ccccc43)nc12 | – | aqueous buffer | pH 6.2 | 0.48 µg/mL |
| CNc1nc2ccccc2n2c(-c3cccc(OC)c3)cnc12 | HPLC | ethanol | – | 500 µg/mL |
| CCOc1ccc2cc(-c3nn(CC4CC4)c(N)c3C(N)=O)cnc2c1 | – | PBS | pH 6.5, 25 °C | 26.5 µM |
| N=C(N)NCc1ccc(NC(=O)c2ccc(C(=O)Nc3ccc(C4=CCN(C(=N)N)CC4)cc3)cn2)cc1 | shake flask | aqueous buffer | pH 7.4 | 4.5 µg/mL |
| CCOc1ccc2cc(-c3nn(C4CCCCC4)c(N)c3C(N)=O)ccc2n1 | – | PBS | pH 6.5, 25 °C | 88.9 µM |
| COC(=O)Nc1nc2cc(C(=O)c3ccc(F)cc3)ccc2[nH]1 | – | water | 24 h | < 1 µg/mL |
| CS(=O)(=O)c1ccc2c(c1)nc(C1CCNCC1)n2Cc1ccccc1.Cl | shake flask | aqueous buffer | 20 h, pH 6.5, 25 °C | 200 µM |
| COc1cccc(OC)c1-c1nc(C(=O)N[C@@H](CC(C)C)C(=O)O)cn1-c1ccnc2cc(Cl)ccc12 | – | aqueous buffer | pH 6.2 | > 52 µg/mL |
| CS(=O)(=O)N1CCN(Cc2cc3nc(-c4cccc5[nH]ncc45)nc(N4CCOCC4)c3s2)CC1 | – | FeSSIF | – | 6 µg/mL |
| O=C(Nc1ccc(F)cc1C(=O)O)c1ccc(-c2ccccc2)cc1 | shake flask | aqueous buffer | 24 h, pH 6.5, 25 °C | 10 µM |
| C[C@]12CCCN1CC1=NNC(=O)c3cc(F)cc4[nH]c2c1c34 | – | ethanol | – | 49000 µg/mL |
| NCCCCNc1nc2cc(Cl)ccc2n1Cc1ccccc1 | shake flask | aqueous buffer | 20 h, pH 6.5, 25 °C | ≥ 200 µM |
| CCc1ccccc1-n1nc(C)c(C(=O)Nc2ccc3ccccc3n2)c1C | HPLC | PBS | 6 h, pH 7.4 | 5.9 µg/mL |
| O=C(NCCN1CCCC1)c1cc(-c2ccc(CN3CCOCC3)cc2)nc2ccc(F)cc12 | – | simulated gastric fluid | 4 h, pH 2, 37 °C, acidic | > 6490 µM |
| COc1cccc2c(NCc3ccccc3)nc(-n3c(=O)oc4ccccc43)nc12 | – | aqueous buffer | pH 7.4 | < 0.01 µg/mL |
| COCc1nc2nc(C)cc(Nc3ccc(C(F)(F)F)cc3)n2n1 | nephelometry | aqueous buffer | pH 6.5 | 150 to 300 µM |

| Structure (SMILES) | test | system | conditions | solubility |
| --- | --- | --- | --- | --- |
| CC(C)C[C@H](NC(=O)[C@H](CCc1ccccc1)NC(=O)CN1CCOCC1)C(=O)N[C@@H](Cc1ccccc1)C(=O)N[C@@H](CC(C)C)C(=O)[C@@]1(C)CO1 | – | PBS | 24 h, pH 7.4, 37 °C | 1.56 µM |
| CC[C@H](C)[C@H](NC(=O)[C@H](Cc1ccccc1)NC(=O)[C@H](Cc1ccc(O)cc1)NC(=O)[C@@H]1CCCN1C(=O)[C@@H](N)Cc1ccc(O)cc1)C(=O)N1CCC[C@H]1C(=O)N[C@@H](CC(C)C)C(=O)NCC(=O)NCC(=O)NCC(=O)N[C@@H](CCC(=O)O)C(=O)N[C@H](C(=O)N[C@@H](CC(N)=O)C(=O)N[C@@H](CC(C)C)[C@@H](O)CC(=O)N[C@H](C(=O)N[C@@H](C)C(=O)N[C@@H](CCC(=O)O)C(=O)N1CCC[C@@H]1C(=O)N[C@@H](CCCCNC(=O)CCC(=O)O[C@H]1CC[C@@]2(C)C(=CC[C@H]3[C@@H]4CC[C@H]([C@H](C)CCCC(C)C)[C@@]4(C)CC[C@@H]32)C1)C(N)=O)C(C)C)C(C)C | – | aqueous buffer | pH 6.5 | < 1 µg/mL |
| Cc1cc(F)cc(Nc2nc(NCc3ccccc3)c3ccccc3n2)c1 | – | aqueous buffer | pH 7.4 | < 0.01 µg/mL |
| O=C(Nc1ccc(S(=O)(=O)N2CCC(Cl)CC2)cc1)c1ccc([N+](=O)[O-])o1 | – | aqueous buffer | pH 6.2 | 9.2 µM |
| O=C(Nc1c2c(cc3c1CCC3)CCC2)NS(=O)(=O)/C=C/c1nccs1 | – | PBS | 24 h, pH 6.8, 37 °C | 646 µg/mL |
| CN1C(C(=O)Nc2ccccn2)=C(O)c2ccccc2S1(=O)=O | shake flask | aqueous buffer | 48 h, pH 6.5 | 7 to 9 µg/mL |
| CCCCOC(=O)c1ccc(N)cc1 | – | PBS | pH 7.4 | 226 µg/mL |
| NC1CCN(c2nccc3[nH]c(-c4ccc(F)c(F)c4)nc23)CC1 | shake flask | aqueous buffer | pH 6.5 | > 200 µM |
| c1ccc(CNc2nc(N3CCOc4ccccc43)nc3ccccc23)cc1 | – | aqueous buffer | pH 5 | 25.2 µg/mL |
| CC(C)CC(=O)N1CCC[C@H](COc2cccc3c2C(N)=NS(=O)(=O)[N-]3)C1.[Na+] | – | ethanol | – | 217000 µM |
| Clc1cccc(Nc2nc(NCc3cccc(Br)c3)c3ccccc3n2)c1 | – | aqueous buffer | pH 6.2 | 0.02 µg/mL |
| CC(=O)N[C@@H](CC(N)=O)C(=O)N[C@@H](CC(N)=O)C(=O)N[C@@H](CC(C)C)C(=O)N[C@H]1CSSC[C@@H](C(=O)N[C@H](C(N)=O)[C@@H](C)O)NC(=O)[C@H](CCCNC(=N)N)NC(=O)[C@H](Cc2c[nH]cn2)NC(=O)[C@H](C)NC(=O)CNC(=O)[C@H](Cc2c[nH]c3ccccc23)NC(=O)[C@H](CC(=O)O)NC(=O)[C@H](CCC(N)=O)NC(=O)[C@H](Cc2c[nH]c3ccccc23)NC(=O)[C@H](C(C)C)NC1=O | – | PBS | pH 7.4 | 3920 µg/mL |
| CC(C)N1CCN(Cc2cnc(-c3cc(-c4cccc5[nH]ccc45)cc4[nH]ncc34)o2)CC1 | – | aqueous buffer | pH 10 | 1 µg/mL |
| C[C@@H]1CN(c2nc3cc(Cl)ccc3n2Cc2ccccc2)C[C@H](C)N1 | shake flask | aqueous buffer | 20 h, pH 6.5, 25 °C | 140 µM |
| Brc1cccc2c(NCc3ccccc3)nc(NCc3ccccc3)nc12 | – | aqueous buffer | pH 6.2 | 0.13 µg/mL |
| Cc1cc(Nc2ccc(Cl)cc2)n2nc(C(C)(F)F)nc2n1 | nephelometry | aqueous buffer | pH 6.5 | 77 to 150 µM |
| OCCOc1ccccc1 | – | PBS | 48 h, pH 7.4, 25 °C | 180000 µM |
| Cc1ccc(Nc2nc(NCc3ccccc3)c3ccccc3n2)cc1F | – | aqueous buffer | pH 6.2 | 0.04 µg/mL |
| O=C(Nc1ccc(C(F)(F)F)cc1)N1CCC(Cc2cccc(Oc3ccc(C(F)(F)F)cn3)c2)CC1 | – | water | 48 h, 37 °C | 0.0016 µM |

| Structure (SMILES) | test | system | conditions | solubility |
| --- | --- | --- | --- | --- |
| Cc1ccc(F)cc1Nc1nc(NCc2ccccc2)c2ccccc2n1 | – | aqueous buffer | pH 6.2 | 0.07 µg/mL |
| Fc1ccc(-c2nc3c(N4CCCN(CC5CC5)CC4)nccc3[nH]2)cc1F | shake flask | aqueous buffer | pH 6.5 | > 200 µM |
| COCc1nc2nc(C)cc(Nc3ccc(S(F)(F)(F)(F)F)cc3)n2n1 | nephelometry | aqueous buffer | pH 6.5 | 63 to 130 µM |
| Clc1ccc2c(nc(N3CCNCC3)n2Cc2ccccc2)c1Br | shake flask | aqueous buffer | 20 h, pH 6.5, 25 °C | 50 µM |
| CCC(=O)O[C@]1(C(=O)SCF)[C@H](C)C[C@H]2[C@@H]3C[C@H](F)C4=CC(=O)C=C[C@]4(C)[C@@]3(F)[C@@H](O)C[C@@]21C | – | FaSSIF | – | 3.12 µM |
| Cc1cccc(C(=O)Nc2cccc(NC(=O)c3ccccc3)c2)c1 | – | PBS | pH 7.4 | 0.82 µM |
| CC(C)C[C@H](NC(=O)[C@H](Cc1ccccc1)NC(=O)c1cnccn1)B(O)O | nephelometry | aqueous buffer | pH 6.8 | 50 µM |
| CCOc1ccc2cc(-c3nn(C(C)(C)C)c(N)c3C(N)=O)cnc2c1 | – | PBS | pH 6.5, 25 °C | 26 µM |
| CSc1nc2nc(C)cc(Nc3ccc(C(F)(F)F)cc3)n2n1 | nephelometry | aqueous buffer | pH 6.5 | 19 to 38 µM |
| O=C(c1ccccn1)N(Cc1cccs1)C1(C(=O)NC2CCCCC2)CCCCC1 | – | aqueous buffer | pH 6.2 | 6.6 µg/mL |
| Fc1ccc(-c2nc3c(N4CCN5CCC4CC5)nccc3[nH]2)cc1F | shake flask | aqueous buffer | pH 6.5 | > 200 µM |
| COC(=O)c1ccc(N)cc1 | – | PBS | pH 7.4 | 1800 µg/mL |
| CC(C)(C)n1nc(-c2cnc3cc(OC4CCC4)ccc3c2)c(C(N)=O)c1N | – | PBS | pH 6.5, 25 °C | 3.7 µM |
| CS(=O)(=O)c1ncn2c(NCc3c(F)ccc4c3CCO4)ncc(-c3ccc(C4CC4)nc3)c12 | – | FaSSIF | – | 26.5 µg/mL |
| Cc1ccc(S(=O)(=O)NCc2ccc(C(=O)NCCN(Cc3ccccc3)C(C)C)cc2)cc1 | – | aqueous buffer | pH 7.4 | 0.79 µg/mL |
| COc1cc(OC)cc(N(CCNC(C)C)c2ccc3ncc(-c4cnn(C)c4)nc3c2)c1 | – | aqueous buffer | pH 9.61 | 1 µg/mL |
| CN1CCN(CC2CCN(c3nccc4[nH]c(-c5cc(F)cc(F)c5)nc34)CC2)CC1 | shake flask | aqueous buffer | pH 6.5 | > 200 µM |
| CCOc1ccc2cc(-c3nn(CC(C)(C)CO)c(N)c3C(N)=O)cnc2c1 | – | PBS | pH 6.5, 25 °C | > 100 µM |
